Experimental data reported in ChEMBL document CHEMBL2346534, “Design, synthesis and in vitro anti-proliferative activity of 4,6-quinazolinediamines as potent EGFR-TK inhibitors” (Eur J Med Chem, 2013).

Key:
Type in all cases: functional
OVCAR-8 = test: Cytotoxicity against human OVCAR8 cells after 48 hrs by SRB assay; settings: OVCAR-8, 48 h
Summary of the method: (§1)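 NCI 60-panel five-dose screen. Cells in RPMI 1640 with 5% FBS and 2 mM L-glutamine are plated at 5000–40,000 cells/well by doubling time and preincubated 24 h at 37 °C in 5% CO2. Drug in DMSO is tested at 0.01, 0.1, 1, 10 and 100 μM for 48 h. Cells are TCA-fixed, stained with SRB and read at 515 nm. GI50 is the concentration giving 50% reduction in net protein increase relative to time-zero and control plates.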

A549 = test: Cytotoxicity against human A549/ATCC cells after 48 hrs by SRB assay; settings: A549, 48 h
Summary of the method: (§2)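 NCI 60-panel five-dose screen. Cells in RPMI 1640 with 5% FBS and 2 mM L-glutamine, plated at 5000–40,000 cells/well by doubling time, preincubated 24 h at 37 °C/5% CO2. Drug from DMSO stock added at 0.01, 0.1, 1, 10 and 100 µM, then 48 h. TCA fixation, SRB stain, absorbance at 515 nm, time-zero plates included. GI50 = 50% reduction in net protein increase versus control.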

HCT-15 = test: Cytotoxicity against human HCT15 cells after 48 hrs by SRB assay; settings: HCT-15, 48 h; summary of the method: as §2
SF-539 = test: Cytotoxicity against human SF539 cells after 48 hrs by SRB assay; settings: SF-539, 48 h; summary of the method: as §1
NCI-H522 = test: Cytotoxicity against human NCI-H522 cells after 48 hrs by SRB assay; settings: NCI-H522, 48 h; summary of the method: as §1
NCI-H460 = test: Cytotoxicity against human NCI-H460 cells after 48 hrs by SRB assay; settings: NCI-H460, 48 h; summary of the method: as §1
[1] = Cytotoxicity against human NCI-ADR-RES cells after 48 hrs by SRB assay; summary of the method: as §1
SR = test: Cytotoxicity against human SR cells after 48 hrs by SRB assay; summary of the method: as §1
UACC-62 = test: Cytotoxicity against human UACC62 cells after 48 hrs by SRB assay; settings: UACC-62, 48 h
Summary of the method: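 NCI 60 five-dose screen. Cells in RPMI 1640 with 5% FBS and 2 mM L-glutamine, plated at 5000–40,000 cells/well by doubling time, pre-incubated 24 h at 37 °C, 5% CO2. Time-zero plates TCA-fixed at drug addition. Final concentrations 0.01, 0.1, 1, 10 and 100 µM (DMSO stock), 48 h exposure. TCA fixation, 0.4% SRB stain, absorbance 515 nm. GI50 from [(Ti−Tz)/(C−Tz)]×100 = 50.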

MDA-MB-231 = test: Cytotoxicity against human MDA-MB-231/ATCC cells after 48 hrs by SRB assay; settings: MDA-MB-231, 48 h; summary of the method: as §2
CAKI-1 = test: Cytotoxicity against human Caki1 cells after 48 hrs by SRB assay; settings: CAKI-1, 48 h; summary of the method: as §2
IGROV-1 = test: Cytotoxicity against human IGROV1 cells after 48 hrs by SRB assay; settings: IGROV-1, 48 h; summary of the method: as §2
OVCAR-5 = test: Cytotoxicity against human OVCAR5 cells after 48 hrs by SRB assay; settings: OVCAR-5, 48 h; summary of the method: as §1
Hs-578T = test: Cytotoxicity against human Hs578T cells after 48 hrs by SRB assay; summary of the method: as §2
786-0 = test: Cytotoxicity against human 786-0 cells after 48 hrs by SRB assay; settings: 786-0, 48 h; summary of the method: as §2
MDA-MB-435 = test: Cytotoxicity against human MDA-MB-435 cells after 48 hrs by SRB assay; settings: MDA-MB-435, 48 h; summary of the method: as §2
DU-145 = test: Cytotoxicity against human DU145 cells after 48 hrs by SRB assay; settings: DU-145, 48 h; summary of the method: as §2
SNB-19 = test: Cytotoxicity against human SNB19 cells after 48 hrs by SRB assay; settings: SNB-19, 48 h; summary of the method: as §1
RPMI-8226 = test: Cytotoxicity against human RPMI8226 cells after 48 hrs by SRB assay; settings: RPMI-8226, 48 h; summary of the method: as §1
HL-60(TB) = test: Cytotoxicity against human HL-60(TB) cells after 48 hrs by SRB assay; settings: HL-60, 48 h
Summary of the method: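 NCI 60-panel five-dose screen. Cells were grown in RPMI 1640 with 5% FBS and 2 mM L-glutamine and preincubated 24 h before dosing. Compound from DMSO stock was given at five 10-fold concentrations for 48 h at 37 °C, 5% CO2. Suspension cells were fixed with TCA (final 16%), SRB-stained, and read at 515 nm. GI50, TGI and LC50 came from time-zero, control and treated absorbances.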

MOLT-4 = test: Cytotoxicity against human MOLT4 cells after 48 hrs by SRB assay; settings: MOLT-4, 48 h; summary of the method: as §1
COLO 205 = test: Cytotoxicity against human COLO205 cells after 48 hrs by SRB assay; settings: COLO 205, 48 h; summary of the method: as §2
M14 = test: Cytotoxicity against human M14 cells after 48 hrs by SRB assay; settings: M14, 48 h; summary of the method: as §2
NCI-H226 = test: Cytotoxicity against human NCI-H226 cells after 48 hrs by SRB assay; settings: NCI-H226, 48 h; summary of the method: as §1
MCF7 = test: Cytotoxicity against human MCF7 cells after 48 hrs by SRB assay; settings: MCF7, 48 h; summary of the method: as §2
[2] = read-out: LC50 (the source's name)

Q: Which results are given for NC(=O)Nc1ccc2ncnc(Nc3ccc(Cl)cc3)c2c1?
A: GI50 (OVCAR-8): 21.7 µM; TGI (OVCAR-8): > 100 µM; CC50 (OVCAR-8; [2]): > 100 µM; GI50 (A549): 19.2 µM; TGI (A549): > 100 µM; CC50 (A549; [2]): > 100 µM; GI50 (HCT-15): 17.8 µM; TGI (HCT-15): > 100 µM; CC50 (HCT-15; [2]): > 100 µM; GI50 (SF-539): 25.5 µM; TGI (SF-539): > 100 µM; CC50 (SF-539; [2]): > 100 µM; GI50 (NCI-H522): 2.4 µM; TGI (NCI-H522): 20.9 µM; CC50 (NCI-H522; [2]): > 100 µM; GI50 (NCI-H460): 22.4 µM; TGI (NCI-H460): > 100 µM; CC50 (NCI-H460; [2]): > 100 µM; GI50 [1]: 19.5 µM; TGI [1]: > 100 µM; CC50 [1, 2]: > 100 µM; GI50 (SR): 19.1 µM; TGI (SR): 75.6 µM; CC50 (SR; [2]): > 100 µM; GI50 (UACC-62): 13.5 µM; TGI (UACC-62): 32.2 µM; CC50 (UACC-62; [2]): 77 µM; GI50 (MDA-MB-231): 8.92 µM; TGI (MDA-MB-231): 37.7 µM; CC50 (MDA-MB-231; [2]): > 100 µM; GI50 (CAKI-1): 1.33 µM; TGI (CAKI-1): 21.5 µM; CC50 (CAKI-1; [2]): > 100 µM; GI50 (IGROV-1): 6.85 µM; TGI (IGROV-1): 27.6 µM; CC50 (IGROV-1; [2]): 90.1 µM; GI50 (OVCAR-5): 15.2 µM; TGI (OVCAR-5): 90.3 µM; CC50 (OVCAR-5; [2]): > 100 µM; GI50 (Hs-578T): 14.8 µM; TGI (Hs-578T): 55.9 µM; CC50 (Hs-578T; [2]): > 100 µM; GI50 (786-0): 20.7 µM; TGI (786-0): 88.9 µM; CC50 (786-0; [2]): > 100 µM; GI50 (MDA-MB-435): 16.9 µM; TGI (MDA-MB-435): 47.6 µM; CC50 (MDA-MB-435; [2]): > 100 µM; GI50 (DU-145): 2.72 µM; TGI (DU-145): > 100 µM; CC50 (DU-145; [2]): > 100 µM; GI50 (SNB-19): 9.02 µM; TGI (SNB-19): > 100 µM; CC50 (SNB-19; [2]): > 100 µM; GI50 (RPMI-8226): 20.5 µM; TGI (RPMI-8226): 78.9 µM; CC50 (RPMI-8226; [2]): > 100 µM; GI50 (HL-60(TB)): 24.4 µM; TGI (HL-60(TB)): 69.8 µM; CC50 (HL-60(TB); [2]): > 100 µM; GI50 (MOLT-4): 18.1 µM; TGI (MOLT-4): 87.1 µM; CC50 (MOLT-4; [2]): > 100 µM; GI50 (COLO 205): 27.5 µM; TGI (COLO 205): > 100 µM; CC50 (COLO 205; [2]): > 100 µM; GI50 (M14): 25 µM; TGI (M14): 76 µM; CC50 (M14; [2]): > 100 µM; GI50 (NCI-H226): 22.3 µM; TGI (NCI-H226): > 100 µM; CC50 (NCI-H226; [2]): > 100 µM; GI50 (MCF7): 26.2 µM; TGI (MCF7): > 100 µM; CC50 (MCF7; [2]): > 100 µM
